From ChEMBL document CHEMBL4041513, “In silico identification, design and synthesis of novel piperazine-based antiviral agents targeting the hepatitis C virus helicase” (Eur J Med Chem, 2017)

Experiments:
[1] = Cytotoxicity against human HuH5.2 cells assessed as reduction in cell viability after 72 hrs by MTS assay; format: cell-based, Huh-5-2
Method in brief: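 Huh 5-2 cells carrying the genotype 1b I389luc-ubi-neo/NS3-3'/5.1 replicon were seeded at 6 500 cells/well in medium without Geneticin one day ahead. Compounds (DMSO stock) were added as 1:5 four-step or 1:2 eight-step dilutions for 72 h at 37 °C.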

Hepatitis C virus = experiment: Antiviral activity against HCV genotype 1b infected in human HuH5.2 cells with persistent I389luc-ubi-neo/NS3-3'/5.1 replicon after 72 hrs by luciferase reporter gene assay; format: functional, cell-based, Hepacivirus hominis; settings: Huh-5-2, 72 h
Method in brief: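 Huh 5-2 cells carrying the genotype 1b I389luc-ubi-neo/NS3-3'/5.1 replicon were seeded at 6 500 cells/well in Geneticin-free DMEM/10% FCS and left overnight. Compounds from DMSO stocks were added in a four-step 1-to-5 series for the first screen or an eight-step 1-to-2 series for dose-response curves, then 72 h at 37 °C. Luciferase luminescence after lysis, as % of untreated controls, gave EC50; mean of ≥2 experiments.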

[2] = Selectivity index, ratio of CC50 for human HuH5.2 cells to EC50 for HCV genotype 1b infected in human HuH5.2 cells with persistent I389luc-ubi-neo/NS3-3'/5.1 replicon
[3] = Inhibition of HCV NS3 helicase DNA unwinding activity using fluorescent DNA substrate by molecular beacon assay; parameters: species or system Hepacivirus hominis
Method in brief: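 Molecular beacon unwinding reaction: 25 mM MOPS pH 6.5, 1.25 mM MgCl2, 5% DMSO, 5 µg/ml BSA, 0.01% Tween20, 0.05 mM DTT, 5 nM fluorescent DNA substrate, 12.5 nM NS3h, 1 mM ATP. Duplicate two-fold dilutions spanned 1 mM to 0.78 µM. Data normalised to no-inhibitor and no-enzyme controls; IC50 from variable-slope Hill fit.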

| SMILES | CC50 at 72 h [1] [µM] | EC50 (Hepatitis C virus) [µM] | EC90 (Hepatitis C virus) [µM] | Ratio CC50/EC50 [2] | IC50 [3] [µM] |
| --- | --- | --- | --- | --- | --- |
| COc1ccc(S(=O)(=O)NCCC(=O)N2CCN(C(=O)CCNS(=O)(=O)c3ccc(OC)cc3)CC2)cc1 | > 87.9 | – | – | – | – |
| O=S(=O)(NCCCN1CCN(CCCNS(=O)(=O)c2cccs2)CC1)c1cccs1 | > 203 | 62 | 156 | >3.3 | – |
| O=S(=O)(NCCCN1CCN(CCNS(=O)(=O)c2ccc(Cl)cc2)CC1)c1ccc(Cl)cc1 | 32.3 | 6.59 | – | 4.9 | – |
| Cc1ccc2nc(N3C(=O)C(O)=C(C(=O)c4cc5ccccc5o4)C3c3cccc(O)c3)sc2c1 (stereo not drawn) | > 104 | 35.8 | – | >2.8 | – |
| COc1ccc(S(=O)(=O)NCCCN2CCN(CCCNS(=O)(=O)c3ccc(OC)c(OC)c3)CC2)cc1OC | > 166 | 82 | > 166 | >2 | – |
| O=C1N/C(=N/N=C/c2ccccc2O)SC1Cc1ccc(Br)cc1 (stereo not drawn) | 15.7 | 10.4 | – | 1.5 | – |
| O=[N+]([O-])c1ccc(S(=O)(=O)NCCCN2CCN(CCCNS(=O)(=O)c3ccc([N+](=O)[O-])cc3)CC2)cc1 | 77.4 | 18.1 | 61.1 | 4.4 | – |
| Cc1ccc(C(=O)C2=C(O)C(=O)N(Cc3ccco3)C2c2cccc(Cl)c2)o1 (stereo not drawn) | > 126 | 30.6 | – | >4.1 | – |
| O=S(=O)(NCCCN1CCN(CCCNS(=O)(=O)c2cccc(Cl)c2)CC1)c1cccc(Cl)c1 | > 182 | 76.9 | 173 | >2.4 | – |
| O=S(=O)(NCCN1CCN(CCNS(=O)(=O)c2ccccc2)CC1)c1ccccc1 | > 110 | > 110 | – | – | – |
| COc1ccc(OC)c(S(=O)(=O)NCCN2CCN(CCNS(=O)(=O)c3cc(OC)ccc3OC)CC2)c1 | > 87.3 | > 87.3 | – | – | – |
| CC(C)(C)c1ccc(S(=O)(=O)NCCCN2CCN(CCCNS(=O)(=O)c3ccccc3)CC2)cc1 | 20.5 | 3.74 | – | 5.5 | – |
| O=C(CCNS(=O)(=O)c1ccc2ccccc2c1)N1CCN(C(=O)CCNS(=O)(=O)c2ccc3ccccc3c2)CC1 | 40.8 | 12 | – | 3.4 | – |
| O=S(=O)(NCCNc1ccc(NCCNS(=O)(=O)c2ccc(Cl)cc2)cc1)c1ccc(Cl)cc1 | 22 | 12.1 | – | 1.8 | – |
| O=S(=O)(NCCN1CCN(CCNS(=O)(=O)c2ccc(Cl)cc2)CC1)c1ccc(Cl)cc1 | > 95.9 | > 95.9 | – | – | 250 |
| CC(CC(=O)O)CC(=O)Nc1cccnc1 (stereo not drawn) | > 225 | > 225 | > 225 | – | – |
| Cc1ccc2nc(-c3ccc4nc(-c5ccc(N)cc5)sc4c3)sc2c1S(=O)(=O)O | – | – | – | – | 10 |
| O=S(=O)(NCCCN1CCN(CCCNS(=O)(=O)c2cccc3ccccc23)CC1)c1cccc2ccccc12 | > 172 | > 172 | > 172 | – | > 1000 |
| Cc1ccc2nc(N3C(=O)C(O)=C(C(=O)c4cc5ccccc5o4)C3c3cccc(Oc4ccccc4)c3)sc2c1 (stereo not drawn) | > 89.5 | 41.8 | > 89.5 | >2.1 | – |
| Cc1ccc(S(=O)(=O)NCCCN2CCN(CCCNS(=O)(=O)c3ccc(C)cc3)CC2)cc1 | > 197 | 19.2 | – | >10.3 | – |
| Cc1ccc(S(=O)(=O)NCCN2CCN(CCNS(=O)(=O)c3ccc(C)cc3)CC2)cc1 | > 104 | > 104 | > 104 | – | – |
| Cc1ccc(S(=O)(=O)NCCCN2CCN(C(=O)CCNS(=O)(=O)c3ccc(C)cc3)CC2)cc1 | > 191 | 64.3 | 173 | >3 | – |
| COc1ccc(OC)c(S(=O)(=O)NCCC(=O)N2CCN(C(=O)CCNS(=O)(=O)c3cc(OC)ccc3OC)CC2)c1 | > 79.5 | > 79.5 | – | – | – |
| O=C(NCCCN1CCN(CCCNC(=O)c2ccc(Cl)cc2)CC1)c1ccc(Cl)cc1 | > 209 | > 209 | > 209 | – | – |
| O=S(=O)(NCCCN1CCN(CCCNS(=O)(=O)c2ccccc2)CC1)c1ccccc1 | > 104 | 58.3 | – | >1.8 | – |
| COc1ccc(S(=O)(=O)NCCCN2CCN(CCCNS(=O)(=O)c3ccc(OC)cc3)CC2)cc1 | > 92.5 | > 92.5 | > 92.5 | – | – |
